Results as given in ChEMBL document CHEMBL3414486, “Synthesis of heterocycle-modified betulinic acid derivatives as antitumor agents” (Eur J Med Chem, 2015).
Active and inactive are the calls of the source. No cut-off for these calls is given here.

How the values were obtained:
[1] = Cytotoxicity against human HCT116 cells assessed as growth inhibition after 96 hrs by SRB assay; type: functional, cell-based; details: HCT-116, 96 h
Summary of the method: (§1)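 SRB viability assay. Cells are seeded for 24 h, then exposed for 96 h to a concentration series from 20 mM DMSO stocks, with a DMSO control. Cells are fixed in 50% TCA (2 h, 4 °C), stained with 0.4% SRB for 10 min and washed with 1% acetic acid. Bound dye is dissolved in 10 mM Tris base and read at 515 nm. IC50 is averaged from at least 3 independent experiments. SI is IC50 in HAF divided by IC50 in the cancer line.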

[2] = tested on: HT-29; test: Cytotoxicity against human HT-29 cells assessed as growth inhibition after 96 hrs by SRB assay; type: functional, cell-based; details: HT-29, 96 h; summary of the method: as §1
[3] = Cytotoxicity against human PC3 cells assessed as growth inhibition after 96 hrs by SRB assay; type: functional, cell-based; details: PC-3, 96 h; summary of the method: as §1
[4] = tested on: DU-145; test: Cytotoxicity against human DU145 cells assessed as growth inhibition after 96 hrs by SRB assay; type: functional, cell-based; details: DU-145, 96 h; summary of the method: as §1
[5] = tested on: MDA-MB-231; test: Cytotoxicity against human MDA-MB-231 cells assessed as growth inhibition after 96 hrs by SRB assay; type: functional, cell-based; details: MDA-MB-231, 96 h; summary of the method: as §1
[6] = tested on: 4T1; test: Cytotoxicity against mouse 4T1 cells assessed as growth inhibition after 96 hrs by SRB assay; type: functional, cell-based; details: 4T1, 96 h; summary of the method: as §1
[7] = tested on: T47D; test: Cytotoxicity against human T47D cells assessed as growth inhibition after 96 hrs by SRB assay; type: functional, cell-based; summary of the method: as §1
[8] = tested on: MCF7; test: Cytotoxicity against human MCF7 cells assessed as growth inhibition after 96 hrs by SRB assay; type: functional, cell-based; details: MCF7, 96 h; summary of the method: as §1
[9] = Cytotoxicity against human MCF7/ADR cells assessed as growth inhibition after 96 hrs by SRB assay; type: functional, cell-based; details: NCI/ADR-RES; summary of the method: as §1
[10] = Cytotoxicity against HAF assessed as growth inhibition after 96 hrs by SRB assay; details: Homo sapiens; summary of the method: as §1
[11] = tested on: NCI/ADR-RES; test: Selectivity index, ratio of IC50 for HAF to IC50 for human MCF7/ADR cells; summary of the method: as §1
[12] = tested on: MDA-MB-231; test: Induction of apoptosis in human MDA-MB-231 cells assessed as early apoptotic cells at 5 uM after 24 hrs by annexin V-FITC/propidium iodide staining-based flow cytometric analysis (reference value: 0.59%); type: functional
[13] = tested on: MDA-MB-231; test: Induction of apoptosis in human MDA-MB-231 cells assessed as late apoptotic cells at 5 uM after 24 hrs by annexin V-FITC/propidium iodide staining-based flow cytometric analysis (reference value: 2.4%); type: functional
[14] = tested on: MCF7; test: Induction of apoptosis in human MCF7 cells assessed as early apoptotic cells at 20 uM after 24 hrs by annexin V-FITC/propidium iodide staining-based flow cytometric analysis (reference value: 0.74%); type: functional
[15] = tested on: MCF7; test: Induction of apoptosis in human MCF7 cells assessed as late apoptotic cells at 20 uM after 24 hrs by annexin V-FITC/propidium iodide staining-based flow cytometric analysis (reference value: 0.84%); type: functional
[16] = tested on: NCI/ADR-RES; test: Induction of apoptosis in human MCF7/ADR cells assessed as early apoptotic cells at 20 uM after 24 hrs by annexin V-FITC/propidium iodide staining-based flow cytometric analysis (reference value: 0.67%); type: functional
[17] = tested on: NCI/ADR-RES; test: Induction of apoptosis in human MCF7/ADR cells assessed as late apoptotic cells at 20 uM after 24 hrs by annexin V-FITC/propidium iodide staining-based flow cytometric analysis (reference value: 1.48%); type: functional
[18] = tested on: HT-29; test: Selectivity index, ratio of IC50 for HAF to IC50 for human HT-29 cells; summary of the method: as §1
[19] = tested on: PC-3; test: Selectivity index, ratio of IC50 for HAF to IC50 for human PC3 cells; summary of the method: as §1
[20] = tested on: DU-145; test: Selectivity index, ratio of IC50 for HAF to IC50 for human DU145 cells; summary of the method: as §1
[21] = Selectivity index, ratio of IC50 for HAF to IC50 for human MDA-MB-231 cells; summary of the method: as §1
[22] = tested on: 4T1; test: Selectivity index, ratio of IC50 for HAF to IC50 for mouse 4T1 cells; summary of the method: as §1
[23] = tested on: T47D; test: Selectivity index, ratio of IC50 for HAF to IC50 for human T47D cells; summary of the method: as §1
[24] = tested on: MCF7; test: Selectivity index, ratio of IC50 for HAF to IC50 for human MCF7 cells; summary of the method: as §1
[25] = tested on: HCT-116; test: Selectivity index, ratio of IC50 for HAF to IC50 for human HCT116 cells; summary of the method: as §1
[26] = tested on: MDA-MB-231; test: Antimetastatic activity against human MDA-MB-231 cells at 2.5 to 10 uM after 12 hrs by transwell assay; type: functional, cell-based
[27] = tested on: MCF7; test: Induction of apoptosis in human MCF7 cells assessed as early apoptotic cells at 80 uM after 24 hrs by annexin V-FITC/propidium iodide staining-based flow cytometric analysis (reference value: 0.74%); type: functional
[28] = tested on: MCF7; test: Induction of apoptosis in human MCF7 cells assessed as late apoptotic cells at 80 uM after 24 hrs by annexin V-FITC/propidium iodide staining-based flow cytometric analysis (reference value: 0.84%); type: functional
[29] = tested on: NCI/ADR-RES; test: Induction of apoptosis in human MCF7/ADR cells assessed as early apoptotic cells at 80 uM after 24 hrs by annexin V-FITC/propidium iodide staining-based flow cytometric analysis (reference value: 0.67%); type: functional
[30] = tested on: NCI/ADR-RES; test: Induction of apoptosis in human MCF7/ADR cells assessed as late apoptotic cells at 80 uM after 24 hrs by annexin V-FITC/propidium iodide staining-based flow cytometric analysis (reference value: 1.48%); type: functional
[31] = tested on: MDA-MB-231; test: Antimetastatic activity against human MDA-MB-231 cells at 10 to 50 uM after 12 hrs by transwell assay relative to control; type: functional, cell-based
Summary of the method: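 Transwell migration: 8 × 10^4 MDA-MB-231 cells in serum-free medium in the upper chamber, with 10% FBS medium below. Compound added to both chambers, then 12 h migration. Non-migrated cells swabbed off. Migrated cells fixed in 4% paraformaldehyde for 30 min, stained with 0.1% crystal violet for 5 min, and counted in 5 random fields. Inhibition normalized to untreated control migration.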

[32] = tested on: MDA-MB-231; test: Induction of apoptosis in human MDA-MB-231 cells assessed as late apoptotic cells at 80 uM after 24 hrs by annexin V-FITC/propidium iodide staining-based flow cytometric analysis (reference value: 2.4%)
[33] = tested on: MDA-MB-231; test: Induction of apoptosis in human MDA-MB-231 cells assessed as early apoptotic cells at 80 uM after 24 hrs by annexin V-FITC/propidium iodide staining-based flow cytometric analysis (reference value: 0.59%)

Row | Compound | IC50 [1] [µM] | IC50 [2] [µM] | IC50 [3] [µM] | IC50 [4] [µM] | IC50 [5] [µM] | IC50 [6] [µM] | IC50 [7] [µM] | IC50 [8] [µM] | IC50 [9] [µM] | IC50 [10] [µM] | Ratio IC50 [11] | Ratio IC50 [18] | Ratio IC50 [19] | Ratio IC50 [20] | Ratio IC50 [21] | Ratio IC50 [22] | Ratio IC50 [23] | Ratio IC50 [24] | Ratio IC50 [25] | also measured
1 | C=C(C)[C@@H]1CC[C@]2(C(=O)O)CC[C@]3(C)[C@H](CC[C@@H]4[C@@]5(C)CC[C@H](NC(=O)C6CCNCC6)C(C)(C)[C@@H]5CC[C@]43C)[C@@H]12 | 1.11 | 0.97 | 1.11 | 2.45 | 1.01 | 1.77 | 1.4 | 0.54 | 0.33 | 4.45 | 13.5 | 4.6 | 4 | 1.8 | 4.4 | 2.5 | 3.2 | 8.2 | 4 | Activity [12]: 5.56%; Activity [13]: 25.87%; Activity [14]: 16.17%; Activity [15]: 4.15%; Activity [16]: 12.81%; Activity [17]: 6.35%; Activity [26]: Active
2 | C=C(C)[C@@H]1CC[C@]2(C(=O)O)CC[C@]3(C)[C@H](CC[C@@H]4[C@@]5(C)CC[C@H](NC(=O)C6CCCNC6)C(C)(C)[C@@H]5CC[C@]43C)[C@@H]12 (stereo partly specified) | 1.28 | 1.19 | 1.3 | 3.16 | 1.94 | 2.18 | 2.24 | 0.94 | 0.39 | 3.18 | 8.2 | 2.7 | 2.4 | 1 | 1.6 | 1.5 | 1.4 | 3.4 | 2.5 | –
3 | C=C(C)[C@@H]1CC[C@]2(C(=O)O)CC[C@]3(C)[C@H](CC[C@@H]4[C@@]5(C)CC[C@H](NC(=O)CCC6CCNCC6)C(C)(C)[C@@H]5CC[C@]43C)[C@@H]12 | 6.86 | 2.39 | 3.42 | 4.39 | 3.27 | 2.99 | 2.59 | 2.9 | 4.42 | 6.89 | 1.6 | 2.9 | 2 | 1.6 | 2.1 | 2.3 | 2.7 | 2.4 | 1 | –
4 | C=C(C)[C@@H]1CC[C@]2(C(=O)O)CC[C@]3(C)[C@H](CC[C@@H]4[C@@]5(C)CC[C@H](NC(=O)CC6CCNCC6)C(C)(C)[C@@H]5CC[C@]43C)[C@@H]12 | 2.67 | 2.46 | 2.55 | 3.72 | 3.17 | 5.15 | 2.37 | 3.43 | 3 | 9.21 | 3.1 | 3.7 | 3.6 | 2.5 | 2.9 | 1.8 | 3.9 | 2.7 | 3.4 | –
5 | C=C(C)[C@@H]1CC[C@]2(C(=O)O)CC[C@]3(C)[C@H](CC[C@@H]4[C@@]5(C)CC[C@H](OC(=O)C6CCNCC6)C(C)(C)[C@@H]5CC[C@]43C)[C@@H]12 | 1.4 | 1.32 | 2.18 | 2.69 | 1.6 | 3.74 | 3.05 | 2.41 | 0.59 | 5.7 | 9.7 | 4.3 | 2.6 | 2.1 | 3.6 | 1.5 | 1.9 | 2.4 | 4.1 | –
6 | C=C(C)[C@@H]1CC[C@]2(C(=O)O)CC[C@]3(C)[C@H](CC[C@@H]4[C@@]5(C)CC[C@H](NC(=O)CCCC6CCNCC6)C(C)(C)[C@@H]5CC[C@]43C)[C@@H]12 | 5.61 | 4.38 | 5.23 | 7.7 | 3.44 | 6.01 | 5.26 | 6.49 | 0.93 | 9.15 | 9.8 | 2.1 | 1.7 | 1.2 | 2.7 | 1.5 | 1.7 | 1.4 | 1.6 | –
7 | C=C(C)[C@@H]1CC[C@]2(C(=O)O)CC[C@]3(C)[C@H](CC[C@@H]4[C@@]5(C)CC[C@H](O)C(C)(C)[C@@H]5CC[C@]43C)[C@@H]12 [BETULINIC ACID] | 22.1 | 17.3 | 27.5 | 36.2 | 34.6 | 14 | 15.6 | 22.6 | 38.5 | 34.5 | 0.9 | 2 | 1.3 | 0.9 | 1 | 2.5 | 2.2 | 1.5 | 1.6 | Activity [27]: 16.58%; Activity [28]: 1.3%; Activity [29]: 4.6%; Activity [30]: 2.64%; Activity [31]: Active; Activity [32]: 27.58%; Activity [33]: 1.94%
8 | C=C(C)[C@@H]1CC[C@]2(C(=O)O)CC[C@]3(C)[C@H](CC[C@@H]4[C@@]5(C)CC[C@H](OC(=O)C6CCCNC6)C(C)(C)[C@@H]5CC[C@]43C)[C@@H]12 (stereo partly specified) | 4.6 | 4.89 | 8.09 | 11.3 | 4.97 | 7.65 | 9.73 | 4.42 | 1.6 | 5.42 | 3.4 | 1.1 | 0.7 | 0.5 | 1.1 | 0.7 | 0.6 | 1.2 | 1.2 | –
